Results gathered from unrelated publications.
Lines come from different studies, so protocols differ.
MAOB: Amine oxidase [flavin-containing] B (MAOB, Homo sapiens, UniProt P27338)
CA9: Carbonic anhydrase 9 (CA9, Homo sapiens, UniProt Q16790)
PADI4: Protein-arginine deiminase type-4 (PADI4, Homo sapiens, UniProt Q9UM07)
ALDH1A3: Retinaldehyde dehydrogenase 3 (ALDH1A3, Homo sapiens, UniProt P47895)
CHRM4: Muscarinic acetylcholine receptor M4 (CHRM4, Homo sapiens, UniProt P08173)
Pancreatic alpha-amylase: Pancreatic alpha-amylase (Homo sapiens, UniProt P04746)
GLO1: Lactoylglutathione lyase (GLO1, Homo sapiens, UniProt Q04760)
HDAC9: Histone deacetylase 9 (HDAC9, Homo sapiens, UniProt Q9UKV0)
Comt: Catechol O-methyltransferase (Comt, Rattus norvegicus, UniProt P22734)

| Structure (SMILES) | target | effect on | action | method | notes | IC50 [nM] |
| --- | --- | --- | --- | --- | --- | --- |
| O=C(Nc1ccc(Cl)c(F)c1)c1ccc2c(c1)C(=O)NC2=O | MAOB | enzyme activity | inhibitor |  |  | 29 |
| CS(=O)(=O)Nc1ccc(Nc2nc(-c3cc4cc(Br)ccc4oc3=O)cs2)cc1Oc1ccccc1 | CA9 | enzyme activity | inhibitor |  |  | 5740 |
| N=C(CCl)NCCC[C@H](NC(=O)c1cccc(-c2ccc(B(O)O)cc2)c1)C(=O)NCc1ccccc1 | PADI4 | enzyme activity | inhibitor | fluorescence | with preincubation | 708 |
| O=C(Nc1ccc(Cl)c(Cl)c1)c1ccc2c(c1)C(=O)NC2=O | MAOB | enzyme activity | inhibitor |  |  | 14 |
| N=C(CCl)NCCC[C@H](NC(=O)c1cccc(-c2ccc(O)cc2)c1)C(=O)NCc1ccccc1 | PADI4 | enzyme activity | inhibitor | fluorescence | with preincubation | 524 |
| OC[C@H]1O[C@@H](Oc2ccc(O)c3cccc(O)c23)[C@H](O)[C@@H](O)[C@@H]1O | ALDH1A3 | enzyme activity | inhibitor |  |  | < 10000 |
| O=C(CCNC(=O)CNC(=O)CC(c1ccccc1)(c1ccccc1)c1ccccc1)NC[C@@H]1CCCN(Cc2cccnc2F)C1 | CHRM4 | ligand displacement |  | radioligand | cell membranes | > 30000 |
| CN(C)c1ccc2cc(C(=O)N[C@@H](CCCNC(=N)CCl)c3nc4ccccc4[nH]3)ccc2c1 | PADI4 | enzyme activity | inhibitor | fluorescence | with preincubation | 1060 |
| COc1cc(/C=N/NC(=S)N/N=C/c2ccc(F)cc2)ccc1Oc1ccnc2cc(Cl)ccc12 | Pancreatic alpha-amylase | enzyme activity | inhibitor | absorbance |  | 54300 |
| NS(=O)(=O)c1ccc(Nc2nc(-c3cc4cc(Br)ccc4oc3=O)cs2)c(Br)c1 | CA9 | enzyme activity | inhibitor |  |  | 860 |
| O=C(Nc1ccc(Cl)c(Br)c1)c1ccc2c(c1)C(=O)NC2=O | MAOB | enzyme activity | inhibitor |  |  | 12 |
| Cc1ccc(-c2ccc(C=O)cc2)c(C)c1 | ALDH1A3 | enzyme activity | inhibitor |  |  | 110 |
| O=C(N[C@@H](CSCc1nc2cc([N+](=O)[O-])ccc2[nH]1)C(=O)NO)c1ccccc1 | GLO1 | enzyme activity | inhibitor |  |  | 454000 |
| O=C(Nc1ccc(F)c(F)c1)c1ccc2c(c1)C(=O)NC2=O | MAOB | enzyme activity | inhibitor |  |  | 24 |
| CS(=O)(=O)Nc1ccc(Nc2nc(-c3cc4ccccc4oc3=O)cs2)cc1Oc1ccccc1 | CA9 | enzyme activity | inhibitor |  |  | 1690 |
| N=C(CCl)NCCC[C@H](NC(=O)c1ccc2cc(O)ccc2n1)C(=O)NCc1ccccc1 | PADI4 | enzyme activity | inhibitor | fluorescence | with preincubation | 560 |
| CC(C)N(CCC(=O)c1ccc2ccccc2c1)Cc1ccccc1 | ALDH1A3 | enzyme activity | inhibitor |  |  | < 10000 |
| N=C(CCl)NCCC[C@H](NC(=O)c1ccc(O)cc1)c1nc2ccccc2[nH]1 | PADI4 | enzyme activity | inhibitor | fluorescence | with preincubation | 718 |
| COc1ccc(N(Cc2nc(-c3ccc(F)cc3)cs2)C(=O)CCCCCC(=O)NO)cc1 | HDAC9 | enzyme activity | inhibitor |  |  | > 10000 |
| NS(=O)(=O)c1ccc(-c2ccc(Nc3ccncc3)cc2)cc1 | CA9 | enzyme activity | inhibitor |  |  | 210 |

| Structure (SMILES) | target | effect on | action | method | notes | IC50 [nM] |
| --- | --- | --- | --- | --- | --- | --- |
| COc1cc(/C=N/NC(=S)N/N=C/c2ccccc2)ccc1Oc1ccnc2cc(Cl)ccc12 | Pancreatic alpha-amylase | enzyme activity | inhibitor | absorbance |  | 46400 |
| COc1ccc(N(Cc2csc(-c3ccc(Br)cc3)n2)C(=O)CCCCCC(=O)NO)cc1 | HDAC9 | enzyme activity | inhibitor |  |  | > 10000 |
| N=C(CCl)NCCC[C@H](NC(=O)c1cccc(NC(=O)c2cc3c(s2)CCC3)c1)C(=O)NCc1ccccc1 | PADI4 | enzyme activity | inhibitor | fluorescence | with preincubation | 454 |
| COc1cc(/C=N/NC(=S)N/N=C\c2ccc(CCl)cc2)ccc1Oc1ccnc2cc(Cl)ccc12 | Pancreatic alpha-amylase | enzyme activity | inhibitor | absorbance |  | 58400 |
| O=C(O)CC(O)(CC(=O)O)C(=O)O | Comt | enzyme activity | inhibitor |  |  | 947000 |
| O=C(N[C@@H](CSCc1ccc([N+](=O)[O-])cc1)C(=O)NO)c1ccccc1 | GLO1 | enzyme activity | inhibitor |  |  | 952 |
| COc1cc(/C=N/NC(=S)N/N=C/c2ccc(C=O)cc2)ccc1Oc1ccnc2cc(Cl)ccc12 | Pancreatic alpha-amylase | enzyme activity | inhibitor | absorbance |  | 58700 |
| NC/C(=C\F)COc1cccc(Cn2c(=S)[nH]c(=O)c3[nH]cnc32)c1 | MAOB | enzyme activity | inhibitor |  |  | 13000 |
| CCCNS(=O)(=O)Nc1ncnc(OCCOc2ncc(Br)cn2)c1-c1ccc(Br)cc1 | Endothelin receptor type B (EDNRB, Homo sapiens, UniProt P24530) | ligand displacement |  | radioligand | cell membranes | 1370 |
| CN1CCC(CNc2ccc3ncc(-c4cccc(OC(F)(F)F)c4)n3n2)CC1 | Histamine H1 receptor (HRH1, Homo sapiens, UniProt P35367) | calcium signal | antagonist |  |  | 8450 |
| COc1cc(/C=N/NC(=S)N/N=C/c2ccc(Cl)cc2)ccc1Oc1ccnc2cc(Cl)ccc12 | Pancreatic alpha-amylase | enzyme activity | inhibitor | absorbance |  | 44100 |
| COc1ccc2cc(C(=O)N[C@@H](CCCNC(=N)CCl)C(=O)NCc3ccccc3)[nH]c2c1 | PADI4 | enzyme activity | inhibitor | fluorescence | with preincubation | 362 |
| O=C(Nc1cccc(Cl)c1)c1ccc2c(c1)C(=O)NC2=O | MAOB | enzyme activity | inhibitor |  |  | 290 |
| COc1cc(/C=N/NC(=S)N/N=C\c2ccc([N+](=O)[O-])cc2)ccc1Oc1ccnc2cc(Cl)ccc12 | Pancreatic alpha-amylase | enzyme activity | inhibitor | absorbance |  | 53000 |
| O=C(NO)c1ccc(Cn2cnc3c(Nc4ccc(Cl)cc4)ncnc32)cc1 | HDAC9 | enzyme activity | inhibitor |  |  | 385 |
| O=C(CCNC(=O)CNC(=O)CC(c1ccccc1)(c1ccccc1)c1ccccc1)NC[C@H]1CCCN(Cc2ccc(F)cc2)C1 | CHRM4 | ligand displacement |  | radioligand | cell membranes | 13500 |
| N=C(CCl)NCCC[C@H](NC(=O)c1cccc(-c2ccc(O)cc2)c1)c1nc2ccccc2[nH]1 | PADI4 | enzyme activity | inhibitor | fluorescence | with preincubation | 426 |
| COc1cc(/C=N/NC(=S)NN=Cc2sccc2C)ccc1Oc1ccnc2cc(Cl)ccc12 | Pancreatic alpha-amylase | enzyme activity | inhibitor | absorbance |  | 53600 |
| C[C@@]12C[C@@]3(O)O[C@@H](O1)[C@]1(COC(=O)c4ccccc4)[C@H]3C[C@@]12O[C@@H]1O[C@H](COC(=O)c2cc(O)c(O)c(O)c2)[C@@H](O)[C@H](O)[C@H]1O | Comt | enzyme activity | inhibitor |  |  | 16200 |
